Test [1] deals with Ribosomal protein S6 kinase alpha-1 (Homo sapiens, UniProt Q15418). Description: Inhibition of C-terminal RPS6KA1 kinase domain (unknown origin) assessed as remaining activity at 10 uM by ATP-competition binding assay relative to control.
For a further test, the target named is Activated CDC42 kinase 1 (Homo sapiens, UniProt Q07912). Description: Inhibition of TNK2 (unknown origin) assessed as remaining activity at 10 uM by ATP-competition binding assay relative to control.
Test [2] deals with Serine/threonine-protein kinase Nek4 (Homo sapiens, UniProt P51957). Description: Inhibition of NEK4 in human HeLa cells lysate pre incubated for 15 mins followed by ATP acyl phosphate probe addition and measured after 10 mins by LC-MS/MS analysis. Format: subcellular.
Sequence of Serine/threonine-protein kinase Nek4 (P51957 whole entry): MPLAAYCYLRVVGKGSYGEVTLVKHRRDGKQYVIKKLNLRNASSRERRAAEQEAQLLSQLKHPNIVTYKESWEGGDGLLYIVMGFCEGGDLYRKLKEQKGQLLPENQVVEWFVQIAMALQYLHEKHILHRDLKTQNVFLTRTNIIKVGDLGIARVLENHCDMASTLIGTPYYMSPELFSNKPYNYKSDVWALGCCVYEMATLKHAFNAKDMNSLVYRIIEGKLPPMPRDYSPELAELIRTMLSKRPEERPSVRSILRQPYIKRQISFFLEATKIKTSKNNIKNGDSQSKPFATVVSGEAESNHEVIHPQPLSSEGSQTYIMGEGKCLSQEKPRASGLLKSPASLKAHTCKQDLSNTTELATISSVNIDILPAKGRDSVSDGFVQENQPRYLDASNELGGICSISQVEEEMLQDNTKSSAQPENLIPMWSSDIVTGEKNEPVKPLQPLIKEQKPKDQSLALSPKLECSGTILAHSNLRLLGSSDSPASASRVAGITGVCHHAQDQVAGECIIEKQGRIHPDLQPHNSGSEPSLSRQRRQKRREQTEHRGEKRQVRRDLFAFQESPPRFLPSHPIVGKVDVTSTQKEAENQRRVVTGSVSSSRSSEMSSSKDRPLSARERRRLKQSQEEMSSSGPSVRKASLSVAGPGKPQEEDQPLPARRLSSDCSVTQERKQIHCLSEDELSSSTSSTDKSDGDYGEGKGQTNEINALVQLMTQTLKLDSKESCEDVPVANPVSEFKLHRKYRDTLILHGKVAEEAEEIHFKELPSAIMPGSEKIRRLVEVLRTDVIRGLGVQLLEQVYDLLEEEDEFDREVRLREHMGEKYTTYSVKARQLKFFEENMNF
Test [3] deals with 1-phosphatidylinositol 3-phosphate 5-kinase (Homo sapiens, UniProt Q9Y2I7). Description: Inhibition of PIP5K3 in human HeLa cells lysate pre incubated for 15 mins followed by ATP acyl phosphate probe addition and measured after 10 mins by LC-MS/MS analysis. Type of test: subcellular.
The target in test [4] is Protein kinase C theta type (Homo sapiens, UniProt Q04759). In words: Inhibition of PKCtheta in human HeLa cells lysate pre incubated for 15 mins followed by ATP acyl phosphate probe addition and measured after 10 mins by LC-MS/MS analysis. Format: subcellular.
Sequence of Protein kinase C theta type (Q04759 whole entry, the tested form may be a part): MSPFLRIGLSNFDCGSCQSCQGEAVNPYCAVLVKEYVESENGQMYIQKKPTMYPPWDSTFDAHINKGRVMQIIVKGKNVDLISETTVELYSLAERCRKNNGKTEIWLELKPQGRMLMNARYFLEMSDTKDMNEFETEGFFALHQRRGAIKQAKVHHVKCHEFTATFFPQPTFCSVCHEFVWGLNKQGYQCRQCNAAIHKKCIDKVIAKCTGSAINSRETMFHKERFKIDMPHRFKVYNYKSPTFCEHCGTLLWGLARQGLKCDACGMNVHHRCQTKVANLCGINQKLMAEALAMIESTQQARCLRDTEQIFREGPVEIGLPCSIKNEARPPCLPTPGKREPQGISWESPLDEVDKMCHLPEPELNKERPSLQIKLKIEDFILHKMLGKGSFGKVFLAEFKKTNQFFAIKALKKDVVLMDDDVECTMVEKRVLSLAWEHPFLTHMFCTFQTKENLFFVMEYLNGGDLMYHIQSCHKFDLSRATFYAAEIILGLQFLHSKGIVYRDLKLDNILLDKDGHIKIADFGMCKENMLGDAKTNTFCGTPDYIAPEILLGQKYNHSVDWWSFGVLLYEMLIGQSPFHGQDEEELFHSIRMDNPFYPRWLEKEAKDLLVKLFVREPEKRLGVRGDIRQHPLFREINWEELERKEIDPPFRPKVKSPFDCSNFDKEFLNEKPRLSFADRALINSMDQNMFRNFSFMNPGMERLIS
Another test deals with AMPK alpha1/alpha2 (Homo sapiens, UniProt P54646+Q13131). In words: Inhibition of AMPKalpha1/2 in human HeLa cells lysate pre incubated for 15 mins followed by ADP acyl phosphate probe addition and measured after 10 mins by LC-MS/MS analysis. Format: subcellular. A digest of the protocol: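 HeLa cell lysates (5 mg/mL total protein) were preincubated with inhibitor at 0, 0.8, 2, 10 or 50 μM for 15 min. ATP or ADP acylphosphate probe was then added (5 μM final) for 10 min, and reactions were stopped with urea. Up to four fragment ions per kinase probe-peptide were quantified by targeted MS. % inhibition was taken relative to untreated lysate. Run in duplicate.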

Test [5] deals with Serine/threonine-protein kinase Chk2 (Homo sapiens, UniProt O96017). Description: Inhibition of CHK2 in human HeLa cells lysate pre incubated for 15 mins followed by ADP acyl phosphate probe addition and measured after 10 mins by LC-MS/MS analysis. Type of test: subcellular.
Sequence of Serine/threonine-protein kinase Chk2 (O96017 whole entry): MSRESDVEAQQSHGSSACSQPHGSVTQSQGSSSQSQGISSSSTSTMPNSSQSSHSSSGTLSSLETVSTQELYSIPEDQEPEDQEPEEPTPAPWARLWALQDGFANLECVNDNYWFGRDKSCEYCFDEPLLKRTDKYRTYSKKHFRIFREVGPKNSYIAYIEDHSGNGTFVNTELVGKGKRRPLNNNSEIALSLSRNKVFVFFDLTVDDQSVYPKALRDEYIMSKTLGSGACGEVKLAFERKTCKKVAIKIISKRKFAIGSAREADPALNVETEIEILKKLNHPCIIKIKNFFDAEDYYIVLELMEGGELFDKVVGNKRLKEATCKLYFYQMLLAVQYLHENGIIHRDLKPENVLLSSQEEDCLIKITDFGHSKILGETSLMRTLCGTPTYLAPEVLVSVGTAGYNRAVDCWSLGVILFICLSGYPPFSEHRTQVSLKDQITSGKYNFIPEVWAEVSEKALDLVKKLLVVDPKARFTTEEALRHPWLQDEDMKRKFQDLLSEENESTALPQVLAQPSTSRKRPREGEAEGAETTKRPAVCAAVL
Test [6] concerns the target Serine/threonine-protein kinase tousled-like 2 (Homo sapiens, UniProt Q86UE8). In words: Inhibition of TLK2 in human HeLa cells lysate at 10 uM pre incubated for 15 mins followed by ADP acyl phosphate probe addition and measured after 10 mins by LC-MS/MS analysis relative to control. The settings on record: time 25.0 min. Format: subcellular.
Test [7] addresses MAP/microtubule affinity-regulating kinase 3 (Homo sapiens, UniProt P27448). Description: Inhibition of MARK3 in human HeLa cells lysate at 10 uM pre incubated for 15 mins followed by ADP acyl phosphate probe addition and measured after 10 mins by LC-MS/MS analysis relative to control. Format: subcellular. The settings on record: time 25.0 min.
In test [8] the target is T1, Serine/threonine-protein kinase ULK3 (Homo sapiens) (UniProt Q6PHR2).
T1 sequence (whole entry): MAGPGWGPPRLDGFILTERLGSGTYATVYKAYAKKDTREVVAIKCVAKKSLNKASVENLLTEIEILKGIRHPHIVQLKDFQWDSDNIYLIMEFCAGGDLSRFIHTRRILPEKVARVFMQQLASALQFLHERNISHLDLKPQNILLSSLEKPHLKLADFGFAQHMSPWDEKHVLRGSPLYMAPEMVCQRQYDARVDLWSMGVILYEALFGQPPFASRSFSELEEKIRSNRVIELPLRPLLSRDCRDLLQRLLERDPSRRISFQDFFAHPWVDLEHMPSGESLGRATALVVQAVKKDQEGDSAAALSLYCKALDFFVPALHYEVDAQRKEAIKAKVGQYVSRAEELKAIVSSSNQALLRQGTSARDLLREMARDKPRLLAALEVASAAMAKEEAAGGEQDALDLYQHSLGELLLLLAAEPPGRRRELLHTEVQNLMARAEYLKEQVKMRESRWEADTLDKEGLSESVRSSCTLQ
Description: Inhibition of ULK3 in human HeLa cells lysate at 2 uM pre incubated for 15 mins followed by ADP acyl phosphate probe addition and measured after 10 mins by LC-MS/MS analysis relative to control. Type of test: subcellular. The conditions noted are these: time 25.0 min.

In test [9] the target is Calcium/calmodulin-dependent protein kinase type II subunit gamma (Homo sapiens, UniProt Q13555). Description: Inhibition of CAMK2g in human HeLa cells lysate at 2 uM pre incubated for 15 mins followed by ADP acyl phosphate probe addition and measured after 10 mins by LC-MS/MS analysis relative to control. The conditions noted are these: time 25.0 min. Type of test: subcellular. A digest of the protocol:
(§1)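 KiNativ-type profiling in HeLa lysate (5 mg/mL total protein). Lysate preincubated 15 min with inhibitor at 50, 10, 2, 0.8 or 0 μM, then ATP or ADP acylphosphate probe added (5 μM final) for 10 min. Reaction stopped with urea and analysed by targeted MS, using up to four fragment ions per kinase peptide-probe conjugate. % inhibition calculated against untreated lysate. Duplicate reactions.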

The target in test [10] is Tyrosine-protein kinase Lyn (Homo sapiens, UniProt P07948). Description: Inhibition of LYN in human HeLa cells lysate at 50 uM pre incubated for 15 mins followed by ATP acyl phosphate probe addition and measured after 10 mins by LC-MS/MS analysis relative to control. Type of test: subcellular. The conditions noted are these: time 25.0 min.
Sequence of Tyrosine-protein kinase Lyn (P07948 2-512 limits assumed): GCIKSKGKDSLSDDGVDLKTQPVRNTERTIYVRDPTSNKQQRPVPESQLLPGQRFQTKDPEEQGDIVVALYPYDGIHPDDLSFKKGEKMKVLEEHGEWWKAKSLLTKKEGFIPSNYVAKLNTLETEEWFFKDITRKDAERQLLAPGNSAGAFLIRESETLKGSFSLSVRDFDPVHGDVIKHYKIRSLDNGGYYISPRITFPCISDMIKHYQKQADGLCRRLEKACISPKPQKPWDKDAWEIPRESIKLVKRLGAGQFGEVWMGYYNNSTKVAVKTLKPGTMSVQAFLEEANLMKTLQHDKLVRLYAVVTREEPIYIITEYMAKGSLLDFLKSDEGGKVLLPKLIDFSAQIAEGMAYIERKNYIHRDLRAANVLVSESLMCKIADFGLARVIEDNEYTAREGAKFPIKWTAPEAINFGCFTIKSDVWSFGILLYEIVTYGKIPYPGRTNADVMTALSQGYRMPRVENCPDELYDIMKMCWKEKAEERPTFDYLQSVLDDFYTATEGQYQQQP
In test [11] the target is T2, Serine/threonine-protein kinase 4 (Homo sapiens) (UniProt Q13043).
T2 sequence (whole entry): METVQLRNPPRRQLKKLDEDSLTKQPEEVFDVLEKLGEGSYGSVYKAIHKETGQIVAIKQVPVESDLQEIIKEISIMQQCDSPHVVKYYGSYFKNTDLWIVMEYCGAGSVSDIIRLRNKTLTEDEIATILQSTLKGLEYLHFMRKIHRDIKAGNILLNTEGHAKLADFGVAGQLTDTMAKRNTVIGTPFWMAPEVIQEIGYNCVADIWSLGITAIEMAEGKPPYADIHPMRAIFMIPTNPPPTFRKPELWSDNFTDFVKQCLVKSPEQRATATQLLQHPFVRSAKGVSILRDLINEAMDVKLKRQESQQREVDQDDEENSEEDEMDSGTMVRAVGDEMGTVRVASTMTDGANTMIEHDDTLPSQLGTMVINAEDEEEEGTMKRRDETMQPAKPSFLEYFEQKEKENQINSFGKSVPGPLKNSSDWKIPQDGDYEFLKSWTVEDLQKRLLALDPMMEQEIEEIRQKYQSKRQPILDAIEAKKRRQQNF
Description: Inhibition of MST1 in human HeLa cells lysate at 10 uM pre incubated for 15 mins followed by ATP acyl phosphate probe addition and measured after 10 mins by LC-MS/MS analysis relative to control. Type of test: subcellular. The settings on record: time 25.0 min.

For test [12], the target named is Calcium/calmodulin-dependent protein kinase type II subunit delta (Homo sapiens, UniProt Q13557). In words: Inhibition of CAMK2d in human HeLa cells lysate at 2 uM pre incubated for 15 mins followed by ATP acyl phosphate probe addition and measured after 10 mins by LC-MS/MS analysis relative to control. The settings on record: time 25.0 min. Format: subcellular. Summed up:
as §1

The target in test [13] is Serine/threonine-protein kinase ATR (Homo sapiens, UniProt Q13535). Description: Inhibition of ATR in human HeLa cells lysate at 2 uM pre incubated for 15 mins followed by ATP acyl phosphate probe addition and measured after 10 mins by LC-MS/MS analysis relative to control. The settings on record: time 25.0 min. Type of test: subcellular. Summed up: as §1
Test [14] can be described thus: Inhibition of KHS1/2 in human HeLa cells lysate at 2 uM pre incubated for 15 mins followed by ATP acyl phosphate probe addition and measured after 10 mins by LC-MS/MS analysis relative to control. The settings on record: 25 min, condition cancer.

Sequence of Calcium/calmodulin-dependent protein kinase type II subunit gamma (Q13555 whole entry, the tested form may be a part): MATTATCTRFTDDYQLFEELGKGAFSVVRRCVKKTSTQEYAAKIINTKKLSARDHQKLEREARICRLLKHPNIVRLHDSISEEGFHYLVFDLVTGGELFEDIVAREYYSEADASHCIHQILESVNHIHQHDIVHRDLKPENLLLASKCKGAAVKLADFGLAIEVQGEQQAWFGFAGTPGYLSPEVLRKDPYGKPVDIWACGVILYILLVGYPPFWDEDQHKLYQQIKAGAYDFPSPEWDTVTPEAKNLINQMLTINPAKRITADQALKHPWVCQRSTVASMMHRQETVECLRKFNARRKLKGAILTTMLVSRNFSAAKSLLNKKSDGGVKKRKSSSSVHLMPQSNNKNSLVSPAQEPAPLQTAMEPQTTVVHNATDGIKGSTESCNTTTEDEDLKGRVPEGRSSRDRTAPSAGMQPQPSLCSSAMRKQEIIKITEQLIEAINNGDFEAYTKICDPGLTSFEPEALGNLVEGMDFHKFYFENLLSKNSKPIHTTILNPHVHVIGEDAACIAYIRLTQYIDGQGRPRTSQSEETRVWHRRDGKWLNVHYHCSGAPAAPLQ
Sequence of Activated CDC42 kinase 1 (Q07912 whole entry, looked up): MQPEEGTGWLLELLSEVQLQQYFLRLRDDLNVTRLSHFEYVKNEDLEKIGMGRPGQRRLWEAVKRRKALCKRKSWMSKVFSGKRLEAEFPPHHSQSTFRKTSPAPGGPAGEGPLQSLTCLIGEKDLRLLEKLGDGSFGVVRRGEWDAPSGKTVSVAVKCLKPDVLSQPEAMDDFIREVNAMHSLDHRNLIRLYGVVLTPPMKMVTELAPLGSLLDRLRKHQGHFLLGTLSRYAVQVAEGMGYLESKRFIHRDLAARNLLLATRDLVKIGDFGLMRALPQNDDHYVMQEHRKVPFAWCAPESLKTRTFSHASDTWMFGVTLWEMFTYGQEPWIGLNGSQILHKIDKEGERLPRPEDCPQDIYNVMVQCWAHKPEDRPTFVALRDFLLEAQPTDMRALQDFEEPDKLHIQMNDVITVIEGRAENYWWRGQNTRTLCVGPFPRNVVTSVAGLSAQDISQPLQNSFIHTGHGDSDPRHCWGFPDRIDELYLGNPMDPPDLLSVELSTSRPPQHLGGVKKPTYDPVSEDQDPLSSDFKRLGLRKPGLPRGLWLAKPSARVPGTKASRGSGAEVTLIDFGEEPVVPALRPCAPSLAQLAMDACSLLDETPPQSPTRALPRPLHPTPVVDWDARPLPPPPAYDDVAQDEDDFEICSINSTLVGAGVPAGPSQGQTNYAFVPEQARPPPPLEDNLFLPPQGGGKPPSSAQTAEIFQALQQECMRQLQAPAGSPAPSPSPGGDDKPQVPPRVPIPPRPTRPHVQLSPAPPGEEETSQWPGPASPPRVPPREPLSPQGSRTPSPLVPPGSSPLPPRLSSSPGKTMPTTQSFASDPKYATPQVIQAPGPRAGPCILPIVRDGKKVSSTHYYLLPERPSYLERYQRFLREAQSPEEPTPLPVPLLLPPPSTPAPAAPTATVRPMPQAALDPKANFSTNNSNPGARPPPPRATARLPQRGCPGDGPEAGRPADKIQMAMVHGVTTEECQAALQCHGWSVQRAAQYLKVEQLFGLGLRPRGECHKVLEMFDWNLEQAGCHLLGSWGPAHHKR
Sequence of MAP/microtubule affinity-regulating kinase 3 (P27448 whole entry, looked up): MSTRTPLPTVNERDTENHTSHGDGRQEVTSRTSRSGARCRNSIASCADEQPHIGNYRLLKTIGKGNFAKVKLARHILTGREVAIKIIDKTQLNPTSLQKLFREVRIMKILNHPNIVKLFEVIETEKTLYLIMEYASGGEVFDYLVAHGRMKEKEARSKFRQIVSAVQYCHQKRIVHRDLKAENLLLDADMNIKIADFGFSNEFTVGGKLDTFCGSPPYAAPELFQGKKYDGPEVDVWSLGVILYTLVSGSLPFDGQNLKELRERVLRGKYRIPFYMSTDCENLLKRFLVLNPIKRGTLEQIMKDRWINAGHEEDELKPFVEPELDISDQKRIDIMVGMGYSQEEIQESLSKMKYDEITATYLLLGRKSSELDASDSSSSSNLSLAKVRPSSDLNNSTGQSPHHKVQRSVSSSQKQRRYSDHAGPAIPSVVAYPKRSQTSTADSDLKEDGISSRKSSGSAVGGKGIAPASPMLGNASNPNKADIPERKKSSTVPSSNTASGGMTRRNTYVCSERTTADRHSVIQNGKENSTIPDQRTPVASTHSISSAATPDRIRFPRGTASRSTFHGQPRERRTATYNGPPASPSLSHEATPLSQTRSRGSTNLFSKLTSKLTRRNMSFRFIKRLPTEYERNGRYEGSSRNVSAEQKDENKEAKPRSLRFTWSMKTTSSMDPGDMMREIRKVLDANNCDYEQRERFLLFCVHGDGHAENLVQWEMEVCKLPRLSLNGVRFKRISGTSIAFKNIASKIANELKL

Usually IC50 stands for the midpoint of a concentration-inhibition curve. The low end stands for higher potency, the high end for lower potency. The term inhibition denotes the change of the read-out against control, counted positive when it falls. For the compound `CCOc1cc(N2CCC(O)CC2)ccc1Nc1ncc2c(n1)N(C)c1ccccc1C(=O)N2C`, the figures for the Activity (in test [1]; on Activated CDC42 kinase 1) were 28% and 17%, respectively. Further, the IC50 (in test [2]; in [3]; in test [4]; against AMPK alpha1/alpha2; in test [5]) was over 50 µM in each case. The inhibition in test [6] was 0.4%; in [7] it was 4.8%; in test [8], 18.8%; in [9], -2.2%; in [10], -5.2%; in test [11] it was 1.1%. Besides, the inhibition in [12] was -1.1%; in test [13] it was 25.9%. In addition, the inhibition at 2 µM in test [14] was -8.6%.

The values above are taken from ChEMBL document CHEMBL5661979, “Pharmacological inhibition of BMK1 suppresses tumor growth through promyelocytic leukemia protein” (Cancer Cell, 2010).
